What was measured:
[1] = target: WT CFTR (Homo sapiens, UniProt P13569); assay: Inside-out patch clamp recording of macroscopic currents, WT CFTR; assay type: biochemical; conditions: for change of CFTR currents: enantiomers perfused at 100 M, inside-out patches, 3 mM ATP
Outline: (§1)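 WT, S308A or Y304A CFTR (mutants made by site-directed mutagenesis), C-terminally GFP-tagged in BacMam vector, transfected into CHO cells, then 2% FBS at 30 °C for 2 days. Excised inside-out patches were phosphorylated with 25 units/ml PKA plus 3 mM ATP and held at −30 mV, 25 °C, pH 7.4 NMDG solutions. Fold stimulation is the current ratio with/without perfused compound. Dose-response currents were normalized to pre-titration ATP current and fitted for EC50. Means ± SE of patches.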

[2] = target: S308A CFTR (Homo sapiens, UniProt P13569, S308A); assay: Inside-out patch clamp recording, S308A CFTR; assay type: biochemical; conditions: inside-out patches, 3 mM ATP
Outline: as §1

[3] = target: Y304A CFTR (Homo sapiens, UniProt P13569, Y304A); assay: Inside-out patch clamp recording, Y304A CFTR; assay type: biochemical; conditions: inside-out patches, 3 mM ATP
Outline: as §1

[4] = ref [8]; cited from earlier work
[5] = ref [9],[10]; cited from earlier work

Chain of WT CFTR (P13569 whole entry, the tested form may be a part): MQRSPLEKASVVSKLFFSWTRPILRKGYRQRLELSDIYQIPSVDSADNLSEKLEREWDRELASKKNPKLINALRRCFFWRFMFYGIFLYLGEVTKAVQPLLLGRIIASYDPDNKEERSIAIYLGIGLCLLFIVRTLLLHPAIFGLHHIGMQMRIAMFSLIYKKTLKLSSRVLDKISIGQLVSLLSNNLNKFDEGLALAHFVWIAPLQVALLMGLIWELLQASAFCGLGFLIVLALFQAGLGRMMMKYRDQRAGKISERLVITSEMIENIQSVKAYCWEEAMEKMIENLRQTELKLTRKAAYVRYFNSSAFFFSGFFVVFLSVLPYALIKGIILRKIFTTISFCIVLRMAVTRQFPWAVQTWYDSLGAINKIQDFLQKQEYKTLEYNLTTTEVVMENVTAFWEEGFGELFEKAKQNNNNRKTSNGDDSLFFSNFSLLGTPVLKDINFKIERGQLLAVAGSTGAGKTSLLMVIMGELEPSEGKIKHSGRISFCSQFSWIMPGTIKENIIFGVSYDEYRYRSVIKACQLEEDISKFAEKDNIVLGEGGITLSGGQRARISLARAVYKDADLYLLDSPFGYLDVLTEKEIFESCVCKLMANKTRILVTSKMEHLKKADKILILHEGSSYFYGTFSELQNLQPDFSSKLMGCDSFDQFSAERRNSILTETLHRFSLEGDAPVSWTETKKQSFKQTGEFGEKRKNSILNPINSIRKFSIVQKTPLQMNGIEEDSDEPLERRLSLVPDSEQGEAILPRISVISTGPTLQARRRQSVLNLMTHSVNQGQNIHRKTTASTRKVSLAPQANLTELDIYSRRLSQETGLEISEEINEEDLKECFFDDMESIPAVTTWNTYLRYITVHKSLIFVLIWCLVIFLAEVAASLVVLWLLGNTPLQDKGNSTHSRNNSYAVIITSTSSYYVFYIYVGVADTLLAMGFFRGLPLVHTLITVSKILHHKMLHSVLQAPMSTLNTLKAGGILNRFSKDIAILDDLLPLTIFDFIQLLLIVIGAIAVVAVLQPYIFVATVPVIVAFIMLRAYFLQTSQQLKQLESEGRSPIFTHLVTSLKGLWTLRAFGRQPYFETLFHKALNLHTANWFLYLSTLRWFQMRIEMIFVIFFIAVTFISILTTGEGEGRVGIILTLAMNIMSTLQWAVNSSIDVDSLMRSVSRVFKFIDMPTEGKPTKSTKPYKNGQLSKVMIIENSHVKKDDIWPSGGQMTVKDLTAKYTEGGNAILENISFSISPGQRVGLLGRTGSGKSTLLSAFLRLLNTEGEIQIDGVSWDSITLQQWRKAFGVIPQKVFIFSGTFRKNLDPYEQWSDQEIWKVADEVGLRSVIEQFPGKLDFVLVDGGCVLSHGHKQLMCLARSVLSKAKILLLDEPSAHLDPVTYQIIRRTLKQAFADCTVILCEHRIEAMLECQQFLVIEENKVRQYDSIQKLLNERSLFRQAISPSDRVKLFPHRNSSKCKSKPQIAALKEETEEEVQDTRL
Chain of Y304A CFTR (P13569 whole entry Y304A): as the sequence (P13569 whole entry, the tested form may be a part) above, with Y304A counted along it
Chain of S308A CFTR (P13569 whole entry S308A): as the sequence (P13569 whole entry, the tested form may be a part) above, with S308A counted along it

In the case of `C[C@H](COc1ccccc1)C(=O)n1nc(N)c2ccc(F)cc21` [(R)-’853, (R)-1-(3-Amino-6-fluoro-1H-indazol-1-yl)-2-methyl-3-phenoxypropan-1-one], the “change of CFTR currents” value [1] is reported as 0.89 fold.
For `C[C@@H](COc1ccc(F)cc1)C(=O)n1nc(N)c2ccc(F)cc21` [(S)-SX263, (S)-1-(3-Amino-6-fluoro-1H-indazol-1-yl)-3-(4-fluorophenoxy)-2-methylpropan-1-one], the EC50 [1] was 136 ± 60 nM.
With `C[C@@H](COc1ccccc1)C(=O)n1nc(N)c2ccc(F)cc21` [(S)-’853, (S)-1-(3-Amino-6-fluoro-1H-indazol-1-yl)-2-methyl-3-phenoxypropan-1-one] the EC50 [1] was 2100 ± 900 nM, the “change of CFTR currents” value [1] was 1.5 fold and the “effect of alanine substitution S308A on compound activity” value [2] was “abolished the potentiating effect”. The “effect of alanine substitution Y304A on compound activity” value [3] was “abolished the potentiating effect”.
For `C[C@@H](COc1ccccc1)C(=O)n1nc(N)c2ccc(CO)cc21` [Compound I1408, (S)-1-(3-Amino-6-(hydroxymethyl)-1H-indazol-1-yl)-2-methyl-3-phenoxypropan-1-one], the EC50 [1] was 93 ± 42 nM.
With `C[C@H](COc1ccccc1)C(=O)n1ncc2ccc(C(N)=O)cc21` [Compound I1412, (R)-1-(2-Methyl-3-phenoxypropanoyl)-1H-indazole-6-carboxamide] the IC50 [1] was 21000 nM, the “effect of alanine substitution S308A on compound activity” value [2] was “eliminated the activity” and the “effect of alanine substitution Y304A on compound activity” value [3] was “eliminated the activity”.
With `C[C@H](COc1ccccc1)C(=O)n1nc(N)c2ccc(C(N)=O)cc21` [Compound I1422, (R)-3-Amino-1-(2-methyl-3-phenoxypropanoyl)-1H-indazole-6-carboxamide] the IC50 [1] was 41000 nM.
In the case of `CC(C)(C)c1cc(C(C)(C)C)c(NC(=O)c2c[nH]c3ccccc3c2=O)cc1O` [Ivacaftor, N-(2,4-di-tert-butyl-5-hydroxyphenyl)-4-oxo-1,4-dihydroquinoline-3-carboxamide], the water solubility [4] is given as less than 0.05 µg/mL and the “bound to plasma proteins” value [5] is given as 99%.
